Published values gathered from unrelated publications.
Protocols differ between the studies behind these lines.
Target: Cannabinoid receptor 2 (CNR2, Homo sapiens, UniProt P34972)

Structure (SMILES)	test	setting	quantity	value
CCCCCn1cc(C(=O)C2C(C)(C)C2(C)C)c2ccccc21	GTPγS binding, agonist, radiometric	cell membranes	EC50	334 nM
Cc1nc([C@@](C)(CC2CC2)NC(=O)c2cc(OCC(F)(F)F)c(C3CC3)cn2)no1	cAMP, agonist	–	EC50	8 nM
CCOC(=O)C(CC)(CCCSCCOCCOCCOCCNC(=O)OC(C)(C)C)NC(=O)c1ccc(C2CC2)c(Cc2ccc(F)cc2)n1 (stereo not drawn)	cAMP, agonist	–	EC50	10 nM
CC1CCC(NC(=O)c2cc3cc(Br)cnc3n(CCN3CCOCC3)c2=O)CC1 (stereo not drawn)	ligand displacement, radioligand	–	IC50	4.95 nM
C[C@H]1CC[C@H]2[C@H](C1)c1c(O)cc(-c3csc4ccccc34)cc1OC2(C)C	GTPγS binding, agonist, radiometric	cell membranes	EC50	16000 nM
CC1(C)C(C(=O)c2cn(CCCCCF)c3ccccc23)C1(C)C	GTPγS binding, agonist, radiometric	cell membranes	EC50	145 nM
CCOC(=O)[C@](CC)(CCC[S+]([O-])CCOCCOCCNC(=O)OC(C)(C)C)NC(=O)c1ccc(C2CC2)c(Cc2ccc(F)cc2)n1 (stereo partly drawn)	cAMP, agonist	–	EC50	7.9 nM
NC(=O)[C@@H]1CC(F)(F)CN1C(=O)c1ccc(N2CC(F)(F)C2)c(OCC2CC2)n1	cAMP, agonist	–	EC50	3 nM
COc1ccc(-c2cnc3c(c2)cc(C(=O)NC2CCC(C)CC2)c(=O)n3CCN2CCOCC2)cc1 (stereo not drawn)	ligand displacement, radioligand	–	IC50	5.56 nM
